Assays:
Format in all cases: organism-based
Settings in all cases: in vivo, other, 336 h
[1] = system: Vitis vinifera; test: Genotoxicity in Vitis vinifera exposed to compound through spray 4 times over 2 weeks assessed as relative adduct level A3 measured per 10^9 nucleotides using [32P]labeling based autoradiography relative to untreated control
Outline: (§1)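 Plants grown 2-6 weeks, groups of 2-4 sprayed four times over 2 weeks with label-rate formulations; water-sprayed controls. Leaf DNA kit-extracted. 10 µg DNA digested with micrococcal nuclease/spleen phosphodiesterase 4 h at 37 °C. NP1-enriched, then labeled with [γ-32P]ATP/T4 kinase 45 min at 37 °C. 2D PEI-cellulose TLC, imager readout. Samples spiked with 50 fmol HX-dG standard.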

[2] = system: Vitis vinifera; test: Genotoxicity in Vitis vinifera exposed to compound through spray 4 times over 2 weeks assessed as relative adduct level A2 measured per 10^9 nucleotides using [32P]labeling based autoradiography relative to untreated control
Outline: (§2)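 Plants (2–6 weeks grown), groups of 2–4, sprayed 4 times over 2 weeks with formulations diluted per label (chlorothalonil 1:256, carbaryl 1:64 in water); controls water-sprayed. DNA from 1 g leaf via DNeasy Maxi kit. 10 µg DNA digested with micrococcal nuclease/spleen phosphodiesterase (4 h, 37 °C), NP1-enriched (45 min, 37 °C), labelled with [γ-32P]ATP/T4 kinase (45 min, 37 °C).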

[3] = system: Vitis vinifera; test: Genotoxicity in Vitis vinifera exposed to compound through spray 4 times over 2 weeks assessed as relative adduct level A1 measured per 10^9 nucleotides using [32P]labeling based autoradiography relative to untreated control; outline: as §2
[4] = system: Cucumis sativus; test: Genotoxicity in Cucumis sativus (cucumber) exposed to compound through spray 4 times over 2 weeks assessed as relative adduct level A3 measured per 10^9 nucleotides using HX-dG internal standard using [32P]labeling based autoradiography relative to untreated control; outline: as §2
[5] = system: Cucumis sativus; test: Genotoxicity in Cucumis sativus (cucumber) exposed to compound through spray 4 times over 2 weeks assessed as relative adduct level A2 measured per 10^9 nucleotides using HX-dG internal standard using [32P]labeling based autoradiography relative to untreated control; outline: as §2
[6] = system: Cucumis sativus; test: Genotoxicity in Cucumis sativus (cucumber) exposed to compound through spray 4 times over 2 weeks assessed as relative adduct level A1 measured per 10^9 nucleotides using HX-dG internal standard using [32P]labeling based autoradiography relative to untreated control; outline: as §2
[7] = system: Cucumis sativus; test: Genotoxicity in Cucumis sativus (cucumber) exposed to compound through spray 4 times over 2 weeks assessed as relative adduct level A3 measured per 10^9 nucleotides using [32P]labeling based autoradiography relative to untreated control; outline: as §2
[8] = system: Cucumis sativus; test: Genotoxicity in Cucumis sativus (cucumber) exposed to compound through spray 4 times over 2 weeks assessed as relative adduct level A2 measured per 10^9 nucleotides using [32P]labeling based autoradiography relative to untreated control; outline: as §2
[9] = system: Cucumis sativus; test: Genotoxicity in Cucumis sativus (cucumber) exposed to compound through spray 4 times over 2 weeks assessed as relative adduct level A1 measured per 10^9 nucleotides using [32P]labeling based autoradiography relative to untreated control; outline: as §2
[10] = system: Phaseolus vulgaris; test: Genotoxicity in Phaseolus vulgaris (bush beans) exposed to compound through spray 4 times over 2 weeks assessed as relative adduct level A6 measured per 10^9 nucleotides using HX-dG internal standard using [32P]labeling based autoradiography relative to untreated control; outline: as §2
[11] = system: Phaseolus vulgaris; test: Genotoxicity in Phaseolus vulgaris (bush beans) exposed to compound through spray 4 times over 2 weeks assessed as relative adduct level A5 measured per 10^9 nucleotides using HX-dG internal standard using [32P]labeling based autoradiography relative to untreated control; outline: as §2
[12] = system: Phaseolus vulgaris; test: Genotoxicity in Phaseolus vulgaris (bush beans) exposed to compound through spray 4 times over 2 weeks assessed as relative adduct level A4 measured per 10^9 nucleotides using HX-dG internal standard using [32P]labeling based autoradiography relative to untreated control; outline: as §2
[13] = system: Phaseolus vulgaris; test: Genotoxicity in Phaseolus vulgaris (bush beans) exposed to compound through spray 4 times over 2 weeks assessed as relative adduct level A3 measured per 10^9 nucleotides using HX-dG internal standard using [32P]labeling based autoradiography relative to untreated control; outline: as §2
[14] = system: Phaseolus vulgaris; test: Genotoxicity in Phaseolus vulgaris (bush beans) exposed to compound through spray 4 times over 2 weeks assessed as relative adduct level A2 measured per 10^9 nucleotides using HX-dG internal standard using [32P]labeling based autoradiography relative to untreated control; outline: as §2
[15] = system: Phaseolus vulgaris; test: Genotoxicity in Phaseolus vulgaris (bush beans) exposed to compound through spray 4 times over 2 weeks assessed as relative adduct level A1 measured per 10^9 nucleotides using HX-dG internal standard using [32P]labeling based autoradiography relative to untreated control; outline: as §2
[16] = system: Phaseolus vulgaris; test: Genotoxicity in Phaseolus vulgaris (bush beans) exposed to compound through spray 4 times over 2 weeks assessed as relative adduct level A6 measured per 10^9 nucleotides using [32P]labeling based autoradiography relative to untreated control; outline: as §2
[17] = system: Phaseolus vulgaris; test: GenoToxicity in Phaseolus vulgaris (bush beans) exposed to compound through spray 4 times over 2 weeks assessed as relative adduct level A5 measured per 10^9 nucleotides using [32P]labeling based autoradiography relative to untreated control; outline: as §2
[18] = system: Phaseolus vulgaris; test: Genotoxicity in Phaseolus vulgaris (bush beans) exposed to compound through spray 4 times over 2 weeks assessed as relative adduct level A4 measured per 10^9 nucleotides using [32P]labeling based autoradiography relative to untreated control; outline: as §2
[19] = system: Phaseolus vulgaris; test: Genotoxicity in Phaseolus vulgaris (bush beans) exposed to compound through spray 4 times over 2 weeks assessed as relative adduct level A3 measured per 10^9 nucleotides using [32P]labeling based autoradiography relative to untreated control; outline: as §2
[20] = system: Phaseolus vulgaris; test: Genotoxicity in Phaseolus vulgaris (bush beans) exposed to compound through spray 4 times over 2 weeks assessed as relative adduct level A2 measured per 10^9 nucleotides using [32P]labeling based autoradiography relative to untreated control; outline: as §2
[21] = system: Phaseolus vulgaris; test: Genotoxicity in Phaseolus vulgaris (bush beans) exposed to compound through spray 4 times over 2 weeks assessed as relative adduct level A1 measured per 10^9 nucleotides using [32P]labeling based autoradiography relative to untreated control; outline: as §2
[22] = system: Glycine max; test: Genotoxicity in Glycine max (soybean) exposed to compound through spray 4 times over 2 weeks assessed as relative adduct level A6 measured per 10^9 nucleotides using HX-dG internal standard using [32P]labeling based autoradiography relative to untreated control; outline: as §2
[23] = system: Glycine max; test: Genotoxicity in Glycine max (soybean) exposed to compound through spray 4 times over 2 weeks assessed as relative adduct level A5 measured per 10^9 nucleotides using HX-dG internal standard using [32P]labeling based autoradiography relative to untreated control; outline: as §2
[24] = system: Glycine max; test: Genotoxicity in Glycine max (soybean) exposed to compound through spray 4 times over 2 weeks assessed as relative adduct level A4 measured per 10^9 nucleotides using HX-dG internal standard using [32P]labeling based autoradiography relative to untreated control; outline: as §2
[25] = system: Glycine max; test: Genotoxicity in Glycine max (soybean) exposed to compound through spray 4 times over 2 weeks assessed as relative adduct level A3 measured per 10^9 nucleotides using HX-dG internal standard using [32P]labeling based autoradiography relative to untreated control; outline: as §2
[26] = system: Glycine max; test: Genotoxicity in Glycine max (soybean) exposed to compound through spray 4 times over 2 weeks assessed as relative adduct level A6 measured per 10^9 nucleotides using [32P]labeling based autoradiography relative to untreated control; outline: as §2
[27] = system: Glycine max; test: Genotoxicity in Glycine max (soybean) exposed to compound through spray 4 times over 2 weeks assessed as relative adduct level A5 measured per 10^9 nucleotides using [32P]labeling based autoradiography relative to untreated control; outline: as §2
[28] = system: Glycine max; test: Genotoxicity in Glycine max (soybean) exposed to compound through spray 4 times over 2 weeks assessed as relative adduct level A4 measured per 10^9 nucleotides using [32P]labeling based autoradiography relative to untreated control; outline: as §2
[29] = system: Glycine max; test: Genotoxicity in Glycine max (soybean) exposed to compound through spray 4 times over 2 weeks assessed as relative adduct level A3 measured per 10^9 nucleotides using [32P]labeling based autoradiography relative to untreated control; outline: as §2
[30] = system: Glycine max; test: Genotoxicity in Glycine max (soybean) exposed to compound through spray 4 times over 2 weeks assessed as relative adduct level A2 measured per 10^9 nucleotides using [32P]labeling based autoradiography relative to untreated control; outline: as §2
[31] = system: Glycine max; test: Genotoxicity in Glycine max (soybean) exposed to compound through spray 4 times over 2 weeks assessed as relative adduct level A1 measured per 10^9 nucleotides using [32P]labeling based autoradiography relative to untreated control; outline: as §2
[32] = system: Glycine max; test: Genotoxicity in Glycine max (soybean) exposed to compound through spray 4 times over 2 weeks assessed as HNE-dG adducts using [32P]labeling based autoradiography (reference value: 34 cpm); outline: as §2
[33] = system: Cucurbita pepo; test: Genotoxicity in Cucurbita pepo (pumpkin) exposed to compound through spray 4 times over 2 weeks assessed as relative adduct level A6 measured per 10^9 nucleotides using HX-dG internal standard using [32P]labeling based autoradiography relative to untreated control; outline: as §2
[34] = system: Cucurbita pepo; test: Genotoxicity in Cucurbita pepo (pumpkin) exposed to compound through spray 4 times over 2 weeks assessed as relative adduct level A5 measured per 10^9 nucleotides using HX-dG internal standard using [32P]labeling based autoradiography relative to untreated control; outline: as §2
[35] = system: Cucurbita pepo; test: Genotoxicity inCucurbita pepo (pumpkin) exposed to compound through spray 4 times over 2 weeks assessed as relative adduct level A4 measured per 10^9 nucleotides using HX-dG internal standard using [32P]labeling based autoradiography relative to untreated control; outline: as §1
[36] = system: Cucurbita pepo; test: Genotoxicity in Cucurbita pepo (pumpkin) exposed to compound through spray 4 times over 2 weeks assessed as relative adduct level A3 measured per 10^9 nucleotides using HX-dG internal standard using [32P]labeling based autoradiography relative to untreated control; outline: as §2
[37] = system: Glycine max; test: Genotoxicity in Glycine max (soybean) exposed to compound through spray 4 times over 2 weeks assessed as relative adduct level A2 measured per 10^9 nucleotides using HX-dG internal standard using [32P]labeling based autoradiography relative to untreated control; outline: as §2
[38] = system: Glycine max; test: Genotoxicity in Glycine max (soybean) exposed to compound through spray 4 times over 2 weeks assessed as relative adduct level A1 measured per 10^9 nucleotides using HX-dG internal standard using [32P]labeling based autoradiography relative to untreated control; outline: as §2
[39] = system: Cucurbita pepo; test: Genotoxicity in Cucurbita pepo (pumpkin) exposed to compound through spray 4 times over 2 weeks assessed as relative adduct level A2 measured per 10^9 nucleotides using HX-dG internal standard using [32P]labeling based autoradiography relative to untreated control; outline: as §2
[40] = system: Cucurbita pepo; test: Genotoxicity in Cucurbita pepo (pumpkin) exposed to compound through spray 4 times over 2 weeks assessed as relative adduct level A1 measured per 10^9 nucleotides using HX-dG internal standard using [32P]labeling based autoradiography relative to untreated control; outline: as §2
[41] = system: Cucurbita pepo; test: Genotoxicity in Cucurbita pepo (pumpkin) exposed to compound through spray 4 times over 2 weeks assessed as relative adduct level A6 measured per 10^9 nucleotides using [32P]labeling based autoradiography relative to untreated control; outline: as §2
[42] = system: Cucurbita pepo; test: Genotoxicity in Cucurbita pepo (pumpkin) exposed to compound through spray 4 times over 2 weeks assessed as relative adduct level A5 measured per 10^9 nucleotides using [32P]labeling based autoradiography relative to untreated control; outline: as §2
[43] = system: Cucurbita pepo; test: Genotoxicity in Cucurbita pepo (pumpkin) exposed to compound through spray 4 times over 2 weeks assessed as relative adduct level A4 measured per 10^9 nucleotides using [32P]labeling based autoradiography relative to untreated control; outline: as §2
[44] = system: Cucurbita pepo; test: Genotoxicity in Cucurbita pepo (pumpkin) exposed to compound through spray 4 times over 2 weeks assessed as relative adduct level A3 measured per 10^9 nucleotides using [32P]labeling based autoradiography relative to untreated control; outline: as §2
[45] = system: Cucurbita pepo; test: Genotoxicity in Cucurbita pepo (pumpkin) exposed to compound through spray 4 times over 2 weeks assessed as relative adduct level A2 measured per 10^9 nucleotides using [32P]labeling based autoradiography relative to untreated control; outline: as §2
[46] = system: Cucurbita pepo; test: Genotoxicity in Cucurbita pepo (pumpkin) exposed to compound through spray 4 times over 2 weeks assessed as relative adduct level A1 measured per 10^9 nucleotides using [32P]labeling based autoradiography relative to untreated control; outline: as §2
[47] = system: Vitis vinifera; test: Genotoxicity in Vitis vinifera exposed to compound through spray 4 times over 2 weeks assessed as relative adduct level A3 measured per 10^9 nucleotides using HX-dG internal standard using [32P]labeling based autoradiography relative to untreated control; outline: as §2
[48] = system: Glycine max; test: Genotoxicity in Glycine max (soybean) exposed to compound through spray 4 times over 2 weeks assessed as HNE-dG adducts measured per 10^9 nucleotides using [32P]labeling based autoradiography (reference value: 2 no unit); outline: as §2
[49] = system: Vitis vinifera; test: Genotoxicity in Vitis vinifera exposed to compound through spray 4 times over 2 weeks assessed as relative adduct level A2 measured per 10^9 nucleotides using HX-dG internal standard using [32P]labeling based autoradiography relative to untreated control; outline: as §2
[50] = system: Vitis vinifera; test: Genotoxicity in Vitis vinifera exposed to compound through spray 4 times over 2 weeks assessed as relative adduct level A1 measured per 10^9 nucleotides using HX-dG internal standard using [32P]labeling based autoradiography relative to untreated control; outline: as §2

N#Cc1c(Cl)c(Cl)c(Cl)c(C#N)c1Cl [CHLOROTHALONIL]
Activity [1]: 155
Activity [2]: 66
Activity [3]: 36
Activity [4]: 10667 cpm
Activity [5]: 12506 cpm
Activity [6]: 5420 cpm
Activity [7]: 229
Activity [8]: 268
Activity [9]: 116
Activity [10]: 6051 cpm
Activity [11]: 4410 cpm
Activity [12]: 2814 cpm
Activity [13]: 5038 cpm
Activity [14]: 5697 cpm
Activity [15]: 5901 cpm
Activity [16]: 174
Activity [17]: 127
Activity [18]: 81
Activity [19]: 145
Activity [20]: 164
Activity [21]: 169
Activity [22]: 16472 cpm
Activity [23]: 4613 cpm
Activity [24]: 6823 cpm
Activity [25]: 6932 cpm
Activity [26]: 324
Activity [27]: 91
Activity [28]: 134
Activity [29]: 136
Activity [30]: 172
Activity [31]: 797
Activity [32]: 8163 cpm
Activity [33]: 71701 cpm
Activity [34]: 3195 cpm
Activity [35]: 679 cpm
Activity [36]: 3033 cpm
Activity [37]: 8753 cpm
Activity [38]: 40547 cpm
Activity [39]: 1323 cpm
Activity [40]: 3731 cpm
Activity [41]: 1409
Activity [42]: 63
Activity [43]: 13
Activity [44]: 60
Activity [45]: 26
Activity [46]: 73
Activity [47]: 9447 cpm
Activity [48]: 160
Activity [49]: 4015 cpm
Activity [50]: 2201 cpm

Reference: ChEMBL document CHEMBL3045357, “DNA adducts as biomarkers for oxidative and genotoxic stress from pesticides in crop plants” (J Agric Food Chem, 2008)
